# Experimental data from ChEMBL document CHEMBL1123914, “6-Methylergoline-8-carboxylic acid esters as serotonin antagonists: N1-substituent effects on 5HT2 receptor affinity” (J Med Chem, 1987).
# Target: T1, Serotonin 2 (5-HT2) receptor (Rattus norvegicus) (UniProt P30994+P08909+P14842)
# Assay: Affinity towards 5-hydroxytryptamine 2 receptor by measuring its ability to antagonize serotonin-induced contractions in the rat jugular vein; no appreciable 5-HT2 receptor affinity
# Procedure, shortened: (§1)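 Rat external jugular vein rings, cannulated and mounted between two L-shaped needles on a force transducer in Krebs bicarbonate buffer. Tissues equilibrated 1–2 h. After control cumulative serotonin contraction curves, vessels were incubated with antagonist for 1 h and the serotonin curves repeated. K_B = [B]/(dose ratio − 1), where dose ratio is agonist ED50 with antagonist over control ED50. Reported as −log K_B.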
# T1 sequence (P08909 whole entry, looked up): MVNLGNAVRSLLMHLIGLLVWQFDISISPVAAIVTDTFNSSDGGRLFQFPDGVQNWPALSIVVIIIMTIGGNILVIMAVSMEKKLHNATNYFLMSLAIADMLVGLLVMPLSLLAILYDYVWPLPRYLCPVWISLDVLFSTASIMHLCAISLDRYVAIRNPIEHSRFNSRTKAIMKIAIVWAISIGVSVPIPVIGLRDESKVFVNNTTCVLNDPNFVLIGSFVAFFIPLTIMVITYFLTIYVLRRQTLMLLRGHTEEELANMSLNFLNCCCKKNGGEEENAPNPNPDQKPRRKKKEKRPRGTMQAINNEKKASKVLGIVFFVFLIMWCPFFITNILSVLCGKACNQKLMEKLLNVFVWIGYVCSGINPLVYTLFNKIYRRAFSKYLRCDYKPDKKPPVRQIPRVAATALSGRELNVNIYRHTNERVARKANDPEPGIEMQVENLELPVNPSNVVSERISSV
# T1 sequence (P14842 whole entry, looked up): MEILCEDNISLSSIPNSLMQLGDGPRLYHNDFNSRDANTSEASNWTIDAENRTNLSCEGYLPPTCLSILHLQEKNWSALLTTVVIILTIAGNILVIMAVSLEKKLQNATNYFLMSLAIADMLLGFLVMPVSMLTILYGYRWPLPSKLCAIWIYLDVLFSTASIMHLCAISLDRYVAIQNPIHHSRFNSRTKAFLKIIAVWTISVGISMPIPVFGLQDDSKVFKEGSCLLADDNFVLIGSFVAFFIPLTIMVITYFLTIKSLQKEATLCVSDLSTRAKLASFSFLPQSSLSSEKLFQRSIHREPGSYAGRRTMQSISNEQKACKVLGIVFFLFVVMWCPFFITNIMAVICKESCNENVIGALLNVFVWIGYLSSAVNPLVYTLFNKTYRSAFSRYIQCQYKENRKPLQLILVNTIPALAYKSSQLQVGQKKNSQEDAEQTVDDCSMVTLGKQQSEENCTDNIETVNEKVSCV
# T1 sequence (P30994 whole entry, looked up): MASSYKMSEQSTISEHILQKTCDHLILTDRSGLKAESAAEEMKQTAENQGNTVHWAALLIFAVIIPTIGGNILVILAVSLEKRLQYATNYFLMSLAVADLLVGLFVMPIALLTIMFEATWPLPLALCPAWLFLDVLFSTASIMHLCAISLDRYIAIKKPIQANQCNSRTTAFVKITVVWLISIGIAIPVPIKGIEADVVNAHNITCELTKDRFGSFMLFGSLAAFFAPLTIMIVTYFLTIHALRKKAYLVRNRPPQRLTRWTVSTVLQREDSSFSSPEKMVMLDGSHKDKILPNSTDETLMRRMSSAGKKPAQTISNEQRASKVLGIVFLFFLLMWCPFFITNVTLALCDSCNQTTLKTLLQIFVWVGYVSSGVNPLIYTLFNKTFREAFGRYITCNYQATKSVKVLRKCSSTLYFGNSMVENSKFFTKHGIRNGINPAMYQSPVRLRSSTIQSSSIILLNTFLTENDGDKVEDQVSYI
row,SMILES,-Log KB
1,CCC(CC)n1cc2c3c(cccc31)C1CC(C(=O)OC(C)C(C)O)CN(C)C1C2 (stereo not given),< 7
2,CCC(CC)n1cc2c3c(cccc31)C1CC(C(=O)OC)CN(C)C1C2 (stereo not given),< 7
3,CC(O)C(C)OC(=O)C1CC2c3cccc4c3c(cn4C3CCCC3)CC2N(C)C1 (stereo not given),< 7

# Target: T1, Serotonin 2 (5-HT2) receptor (Rattus norvegicus)
# Assay: Affinity towards 5-hydroxytryptamine 2 receptor by measuring its ability to antagonize serotonin-induced contractions in the rat jugular vein.
# Procedure, shortened: as §1
row,SMILES,-Log KB
1,C=CCn1cc2c3c(cccc31)C1CC(C(=O)OCCO)CN(C)C1C2 (stereo not given),8.17
2,CCn1cc2c3c(cccc31)C1CC(C(=O)OC(C)C(C)O)CN(C)C1C2 (stereo not given),8.9
3,CCCCCCCCn1cc2c3c(cccc31)C1CC(C(=O)OC(C)C(C)O)CN(C)C1C2 (stereo not given),< 7
4,COC(=O)C1CC2c3cccc4[nH]cc(c34)CC2N(C)C1 (stereo not given),8.1
5,CC(C)n1cc2c3c(cccc31)C1CC(C(=O)OCCO)CN(C)C1C2 (stereo not given),9.13
6,CC(C)Cn1cc2c3c(cccc31)C1CC(C(=O)OCCO)CN(C)C1C2 (stereo not given),7.42
7,CCc1c(C)n(CC)c2ccc(N(C)C)cc12,6.45
8,CCCn1cc2c3c(cccc31)C1CC(C(=O)OC)CN(C)C1C2 (stereo not given),7.72
9,COC(=O)C1CC2c3cccc4c3c(cn4C(C)C)CC2N(C)C1 (stereo not given),8.29
10,CCCn1cc2c3c(cccc31)C1CC(C(=O)OC(C)C(C)O)CN(C)C1C2 (stereo not given),8.34
11,C=CCn1cc2c3c(cccc31)C1CC(C(=O)OC)CN(C)C1C2 (stereo not given),7.89
12,CC(O)C(C)OC(=O)C1CC2c3cccc4c3c(cn4C3CCCCCC3)CC2N(C)C1 (stereo not given),7.45
13,CC(O)C(C)OC(=O)C1CC2c3cccc4c3c(cn4C)CC2N(C)C1 (stereo not given),9.26
14,COC(=O)C1CC2c3cccc4c3c(cn4Cc3ccccc3)CC2N(C)C1 (stereo not given),7.64
15,CCc1c(C)n(C)c2ccc(N(C)C)cc12,6.51
16,CC(O)C(C)OC(=O)C1CC2c3cccc4c3c(cn4C(C)C)CC2N(C)C1 (stereo not given),9.76
17,COC(=O)C1CC2c3cccc4c3c(cn4C)CC2N(C)C1 (stereo not given),8.23
18,CN1CC(C(=O)OCCO)CC2c3cccc4c3c(cn4C)CC21 (stereo not given),8.63
19,CCc1c(C)[nH]c2ccc(N(C)C)cc12,4.93
20,CCc1c(C)n(C(C)C)c2ccc(N(C)C)cc12,7.28
21,CN1CC(C(=O)OCCO)CC2c3cccc4c3c(cn4Cc3ccccc3)CC21 (stereo not given),8.12
22,CC(C)Cn1cc2c3c(cccc31)C1CC(C(=O)OC(C)C(C)O)CN(C)C1C2 (stereo not given),7.53
23,COC(=O)C1CC2c3cccc4c3c(cn4CC(C)C)CC2N(C)C1 (stereo not given),7.57
24,CC(O)C(C)OC(=O)C1CC2c3cccc4c3c(cn4Cc3ccccc3)CC2N(C)C1 (stereo not given),7.37
25,CN1CC(C(=O)OCCO)CC2c3cccc4[nH]cc(c34)CC21 (stereo not given),7.62
26,CCn1cc2c3c(cccc31)C1CC(C(=O)OC)CN(C)C1C2 (stereo not given),8.12
27,CC(O)C(C)OC(=O)C1CC2c3cccc4[nH]cc(c34)CC2N(C)C1 (stereo not given),8.42
